ChEMBL document CHEMBL2086252, “Syntheses and evaluation of anticonvulsant activity of novel branched alkyl carbamates” (J Med Chem, 2012)
Activity calls are given as the source filed them. The rule behind the calls is not given here.

Key:
[1] = system: Mus musculus; assay: Anticonvulsant activity in albino CF1 mouse assessed as protection against subcutaneous metrazol-induced seizures at 30 mg/kg, ip after 0.5 hrs; assay type: functional, organism-based; parameters: dose 30 mg/kg
In short: (§1)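 Mice dosed ip at 30, 100 or 300 mg/kg, then tested 0.5 h and 4 h after administration in the MES or scMet test. Protection was recorded as animals protected over animals tested. Neurotoxicity was recorded as motor impairment or sedation, as animals affected over animals tested.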

[2] = system: Mus musculus; assay: Anticonvulsant activity in albino CF1 mouse assessed as protection against subcutaneous metrazol-induced seizures at 100 mg/kg, ip after 0.5 hrs; assay type: functional, organism-based; parameters: dose 100 mg/kg; in short: as §1
[3] = system: Mus musculus; assay: Anticonvulsant activity in albino CF1 mouse assessed as protection against subcutaneous metrazol-induced seizures at 300 mg/kg, ip after 0.5 hrs; assay type: functional, organism-based; parameters: dose 300 mg/kg; in short: as §1
[4] = system: Mus musculus; assay: Anticonvulsant activity in albino CF1 mouse assessed as protection against subcutaneous metrazol-induced seizures at 30 mg/kg, ip after 4 hrs; assay type: functional, organism-based; parameters: dose 30 mg/kg; in short: as §1
[5] = system: Mus musculus; assay: Anticonvulsant activity in albino CF1 mouse assessed as protection against subcutaneous metrazol-induced seizures at 100 mg/kg, ip after 4 hrs; assay type: functional, organism-based; parameters: dose 100 mg/kg; in short: as §1
[6] = system: Mus musculus; assay: Anticonvulsant activity in albino CF1 mouse assessed as protection against subcutaneous metrazol-induced seizures at 300 mg/kg, ip after 4 hrs; assay type: functional, organism-based; parameters: dose 300 mg/kg; in short: as §1
[7] = system: Mus musculus; assay: Anticonvulsant activity in albino CF1 mouse assessed as protection against maximal electroshock-induced seizures at 30 mg/kg, ip after 0.5 hrs; assay type: functional, organism-based; parameters: dose 30 mg/kg; in short: as §1
[8] = system: Mus musculus; assay: Anticonvulsant activity in albino CF1 mouse assessed as protection against maximal electroshock-induced seizures at 300 mg/kg, ip after 0.5 hrs; assay type: functional, organism-based; parameters: dose 300 mg/kg; in short: as §1
[9] = system: Mus musculus; assay: Anticonvulsant activity in albino CF1 mouse assessed as protection against maximal electroshock-induced seizures at 30 mg/kg, ip after 4 hrs; assay type: functional, organism-based; parameters: dose 30 mg/kg; in short: as §1
[10] = system: Mus musculus; assay: Anticonvulsant activity in albino CF1 mouse assessed as protection against maximal electroshock-induced seizures at 100 mg/kg, ip after 4 hrs; assay type: functional, organism-based; parameters: dose 100 mg/kg; in short: as §1
[11] = system: Mus musculus; assay: Anticonvulsant activity in albino CF1 mouse assessed as protection against maximal electroshock-induced seizures at 300 mg/kg, ip after 4 hrs; assay type: functional, organism-based; parameters: dose 300 mg/kg; in short: as §1
[12] = system: Mus musculus; assay: Neurotoxicity in albino CF1 mouse assessed as minimal motor impairment at 30 mg/kg, ip after 0.5 hrs by rotarod test; assay type: toxicity, organism-based; parameters: dose 30 mg/kg, route intraperitoneal; details: in vivo; in short: as §1
[13] = system: Mus musculus; assay: Neurotoxicity in albino CF1 mouse assessed as minimal motor impairment at 300 mg/kg, ip after 0.5 hrs by rotarod test; assay type: toxicity, organism-based; parameters: dose 300 mg/kg, route intraperitoneal; details: in vivo; in short: as §1
[14] = system: Mus musculus; assay: Neurotoxicity in albino CF1 mouse assessed as minimal motor impairment at 30 mg/kg, ip after 4 hrs by rotarod test; assay type: toxicity, organism-based; parameters: dose 30 mg/kg, route intraperitoneal; details: in vivo; in short: as §1
[15] = system: Mus musculus; assay: Neurotoxicity in albino CF1 mouse assessed as minimal motor impairment at 100 mg/kg, ip after 4 hrs by rotarod test; assay type: toxicity, organism-based; parameters: dose 100 mg/kg, route intraperitoneal; details: in vivo; in short: as §1
[16] = system: Mus musculus; assay: Neurotoxicity in albino CF1 mouse assessed as minimal motor impairment at 300 mg/kg, ip after 4 hrs by rotarod test; assay type: toxicity, organism-based; parameters: dose 300 mg/kg, route intraperitoneal; details: in vivo; in short: as §1
[17] = system: Rattus norvegicus; assay: Anticonvulsant activity in Sprague-Dawley albino rat assessed as protection against maximal electroshock-induced seizures at 30 mg/kg, po after 15 mins; assay type: functional, organism-based; parameters: dose 30 mg/kg
In short: (§2)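 Rats dosed orally. Anti-MES protection was scored as animals protected over animals tested at each time after dosing. Neurotoxicity was scored as motor impairment or sedation, as animals affected over animals tested.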

[18] = system: Rattus norvegicus; assay: Anticonvulsant activity in Sprague-Dawley albino rat assessed as protection against maximal electroshock-induced seizures at 30 mg/kg, po after 30 mins; assay type: functional, organism-based; parameters: dose 30 mg/kg; in short: as §2
[19] = system: Rattus norvegicus; assay: Anticonvulsant activity in Sprague-Dawley albino rat assessed as protection against maximal electroshock-induced seizures at 30 mg/kg, po after 1 hr; assay type: functional, organism-based; parameters: dose 30 mg/kg; in short: as §2
[20] = system: Rattus norvegicus; assay: Anticonvulsant activity in Sprague-Dawley albino rat assessed as protection against maximal electroshock-induced seizures at 30 mg/kg, po after 2 hrs; assay type: functional, organism-based; parameters: dose 30 mg/kg; in short: as §2
[21] = system: Rattus norvegicus; assay: Anticonvulsant activity in Sprague-Dawley albino rat assessed as protection against maximal electroshock-induced seizures at 30 mg/kg, po after 4 hrs; assay type: functional, organism-based; parameters: dose 30 mg/kg; in short: as §2
[22] = system: Rattus norvegicus; assay: Neurotoxicity in Sprague-Dawley albino rat assessed as minimal motor impairment at 30 mg/kg, po by rotarod test; assay type: toxicity, organism-based; parameters: dose 30 mg/kg, route oral; details: in vivo; in short: as §2
[23] = system: Rattus norvegicus; assay: Anticonvulsant activity in Sprague-Dawley albino rat assessed as protection against pilocarpine-induced status epilepticus at 65 mg/kg, ip; assay type: functional, organism-based; parameters: dose 65 mg/kg
In short: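 Pilocarpine status epilepticus model in rats. Number and severity of convulsive seizures were observed behaviourally.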

[24] = system: Rattus norvegicus; assay: Neurotoxicity in pilocarpine-induced status epilepticus Sprague-Dawley albino rat model assessed as minimal motor impairment at 100 mg/kg, ip after 0.25 hr by rotarod test; assay type: toxicity, organism-based; parameters: dose 100 mg/kg, route intraperitoneal; details: in vivo
[25] = system: Rattus norvegicus; assay: Neurotoxicity in pilocarpine-induced status epilepticus Sprague-Dawley albino rat model assessed as minimal motor impairment at 300 mg/kg, ip after 0.25 hr by rotarod test; assay type: toxicity, organism-based; parameters: dose 300 mg/kg, route intraperitoneal; details: in vivo
In short: (§3)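 Rat pilocarpine status epilepticus model: test carbamate given at 0 or 30 min after the first observed Racine stage 3 motor seizure, which marks SE onset. Neurotoxicity was scored within the same model.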

[26] = system: Rattus norvegicus; assay: Neurotoxicity in pilocarpine-induced status epilepticus Sprague-Dawley albino rat model assessed as minimal motor impairment at 30 mg/kg, ip after 0.25 hr by rotarod test; assay type: toxicity, organism-based; parameters: dose 30 mg/kg, route intraperitoneal; details: in vivo; in short: as §3
[27] = system: Rattus norvegicus; assay: Neurotoxicity in pilocarpine-induced status epilepticus Sprague-Dawley albino rat model assessed as minimal motor impairment at 100 mg/kg, ip after 0.5 hrs by rotarod test; assay type: toxicity, organism-based; parameters: dose 100 mg/kg, route intraperitoneal; details: in vivo
[28] = system: Rattus norvegicus; assay: Neurotoxicity in pilocarpine-induced status epilepticus Sprague-Dawley albino rat model assessed as minimal motor impairment at 300 mg/kg, ip after 0.5 hrs by rotarod test; assay type: toxicity, organism-based; parameters: dose 300 mg/kg, route intraperitoneal; details: in vivo; in short: as §3
[29] = system: Rattus norvegicus; assay: Neurotoxicity in pilocarpine-induced status epilepticus Sprague-Dawley albino rat model assessed as minimal motor impairment at 30 mg/kg, ip after 0.5 hrs by rotarod test; assay type: toxicity, organism-based; parameters: dose 30 mg/kg, route intraperitoneal; details: in vivo; in short: as §3
[30] = system: Rattus norvegicus; assay: Neurotoxicity in pilocarpine-induced status epilepticus Sprague-Dawley albino rat model assessed as minimal motor impairment at 100 mg/kg, ip after 1 hr by rotarod test; assay type: toxicity, organism-based; parameters: dose 100 mg/kg, route intraperitoneal; details: in vivo
[31] = system: Rattus norvegicus; assay: Neurotoxicity in pilocarpine-induced status epilepticus Sprague-Dawley albino rat model assessed as minimal motor impairment at 30 mg/kg, ip after 1 hr by rotarod test; assay type: toxicity, organism-based; parameters: dose 30 mg/kg, route intraperitoneal; details: in vivo; in short: as §3
[32] = system: Rattus norvegicus; assay: Neurotoxicity in pilocarpine-induced status epilepticus Sprague-Dawley albino rat model assessed as minimal motor impairment at 100 mg/kg, ip after 2 hrs by rotarod test; assay type: toxicity, organism-based; parameters: dose 100 mg/kg, route intraperitoneal; details: in vivo
[33] = system: Rattus norvegicus; assay: Neurotoxicity in pilocarpine-induced status epilepticus Sprague-Dawley albino rat model assessed as minimal motor impairment at 300 mg/kg, ip after 2 hrs by rotarod test; assay type: toxicity, organism-based; parameters: dose 300 mg/kg, route intraperitoneal; details: in vivo; in short: as §3
[34] = system: Rattus norvegicus; assay: Neurotoxicity in pilocarpine-induced status epilepticus Sprague-Dawley albino rat model assessed as minimal motor impairment at 30 mg/kg, ip after 2 hrs by rotarod test; assay type: toxicity, organism-based; parameters: dose 30 mg/kg, route intraperitoneal; details: in vivo; in short: as §3
[35] = system: Rattus norvegicus; assay: Neurotoxicity in pilocarpine-induced status epilepticus Sprague-Dawley albino rat model assessed as minimal motor impairment at 100 mg/kg, ip after 4 hrs by rotarod test; assay type: toxicity, organism-based; parameters: dose 100 mg/kg, route intraperitoneal; details: in vivo
[36] = system: Rattus norvegicus; assay: Neurotoxicity in pilocarpine-induced status epilepticus Sprague-Dawley albino rat model assessed as minimal motor impairment at 300 mg/kg, ip after 4 hrs by rotarod test; assay type: toxicity, organism-based; parameters: dose 300 mg/kg, route intraperitoneal; details: in vivo; in short: as §3
[37] = system: Rattus norvegicus; assay: Neurotoxicity in pilocarpine-induced status epilepticus Sprague-Dawley albino rat model assessed as minimal motor impairment at 30 mg/kg, ip after 4 hrs by rotarod test; assay type: toxicity, organism-based; parameters: dose 30 mg/kg, route intraperitoneal; details: in vivo; in short: as §3
[38] = Neurotoxicity in po dosed Sprague-Dawley albino rat assessed as minimal motor impairment by rotarod test; assay type: toxicity, organism-based; details: in vivo
In short: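 Rats dosed orally; 4 rats per time point after dosing. Neurotoxicity was scored as motor impairment or sedation and reported as number of animals affected over number tested.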

[39] = system: Rattus norvegicus; assay: Anticonvulsant activity in po dosed Sprague-Dawley albino rat assessed as protection against maximal electroshock-induced seizures; assay type: functional
In short: (§4)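 Quantitative testing: rats dosed orally or ip in MES and scMet tests, and mice dosed ip, including the 6 Hz (32 mA) psychomotor seizure test. ED50 and TD50 were reported in mg/kg with ranges in parentheses. Protective index was calculated as TD50/ED50.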

[40] = system: Rattus norvegicus; assay: Protective index, ratio of TD50 for po dosed Sprague-Dawley albino rat by rotarod test to ED50 for po dosed Sprague-Dawley albino rat by maximal electroshock seizures test; assay type: functional
In short: (§5)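 Protective index calculated as TD50/ED50, with TD50 and ED50 taken from the same species and dosing route.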

[41] = system: Rattus norvegicus; assay: Anticonvulsant activity in po dosed Sprague-Dawley albino rat assessed as protection against subcutaneous metrazol-induced seizures; assay type: functional; in short: as §4
[42] = system: Rattus norvegicus; assay: Protective index, ratio of TD50 for po dosed Sprague-Dawley albino rat by rotarod test to ED50 for po dosed Sprague-Dawley albino rat by subcutaneous metrazol seizures test; assay type: functional; in short: as §5

## CCC(C)CCOC(N)=O (racemic)
[1]
  Activity: inactive
[2]
  Activity: inactive
[3]
  Activity: inactive
[4]
  Activity: inactive
[5]
  Activity: inactive
[6]
  Activity: inactive
[7]
  Activity: inactive
[8]
  Activity: Active
[9]
  Activity: inactive
[10]
  Activity: inactive
[11]
  Activity: inactive
[12]
  Activity: Non-toxic
[13]
  Activity: Toxic
[14]
  Activity: Non-toxic
[15]
  Activity: Non-toxic
[16]
  Activity: Non-toxic
[17]
  Activity: inactive
[18]
  Activity: inactive
[19]
  Activity: inactive
[20]
  Activity: inactive
[21]
  Activity: inactive
[22]
  Activity: Non-toxic
[23]
  Activity: Active
[24]
  Activity: Toxic
[25]
  Activity: Toxic
[26]
  Activity: Non-toxic
[27]
  Activity: Toxic
[28]
  Activity: Toxic
[29]
  Activity: Non-toxic
[30]
  Activity: Non-toxic
[31]
  Activity: Non-toxic
[32]
  Activity: Non-toxic
[33]
  Activity: Non-toxic
[34]
  Activity: Non-toxic
[35]
  Activity: Non-toxic
[36]
  Activity: Non-toxic
[37]
  Activity: Non-toxic

## NC(=O)OC[C@@H](O)c1ccccc1Cl [CARISBAMATE]
[38]
  TD50: 137 mg/kg
[39]
  ED50: 8 mg/kg
[40]
  Ratio TD50/ED50: 18
[41]
  ED50: 58 mg/kg
[42]
  Ratio TD50/ED50: 2.4

## NC(=O)OCC(COC(N)=O)c1ccccc1 [FELBAMATE]
[38]
  TD50: > 500 mg/kg
[39]
  ED50: 25 mg/kg
[40]
  Ratio TD50/ED50: 20
[41]
  ED50: > 250 mg/kg
[42]
  Ratio TD50/ED50: >2

## CCCC(CCC)C(=O)O [VALPROIC ACID]
[41]
  ED50: 646 mg/kg
